The target in test [1] is Adrenergic receptor alpha (Rattus norvegicus) (UniProt P15823+P23944+P43140+P22086+P19328+P22909). Briefly: The alpha-1/alpha-2 selectivity ratio is the antilog of the difference between pA2 values at alpha-1 and alpha-2 adrenoceptors.
Test [2] deals with T1, Adrenergic receptor alpha-1 (Rattus norvegicus, UniProt P15823+P23944+P43140).
T1 sequence (P15823 whole entry): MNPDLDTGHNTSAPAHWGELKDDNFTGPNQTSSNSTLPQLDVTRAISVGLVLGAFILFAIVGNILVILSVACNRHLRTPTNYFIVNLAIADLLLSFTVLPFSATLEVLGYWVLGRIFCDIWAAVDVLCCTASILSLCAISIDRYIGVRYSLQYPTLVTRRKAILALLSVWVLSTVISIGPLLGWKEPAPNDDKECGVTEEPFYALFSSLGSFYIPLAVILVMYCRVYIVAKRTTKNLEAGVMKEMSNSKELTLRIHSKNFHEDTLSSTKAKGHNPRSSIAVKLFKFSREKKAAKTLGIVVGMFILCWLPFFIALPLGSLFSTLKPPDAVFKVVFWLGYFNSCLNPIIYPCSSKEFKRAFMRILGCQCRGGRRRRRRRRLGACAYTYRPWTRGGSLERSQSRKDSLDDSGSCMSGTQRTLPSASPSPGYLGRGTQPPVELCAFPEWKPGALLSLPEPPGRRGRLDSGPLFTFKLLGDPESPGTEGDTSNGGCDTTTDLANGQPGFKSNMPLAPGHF
T1 sequence (P23944 whole entry): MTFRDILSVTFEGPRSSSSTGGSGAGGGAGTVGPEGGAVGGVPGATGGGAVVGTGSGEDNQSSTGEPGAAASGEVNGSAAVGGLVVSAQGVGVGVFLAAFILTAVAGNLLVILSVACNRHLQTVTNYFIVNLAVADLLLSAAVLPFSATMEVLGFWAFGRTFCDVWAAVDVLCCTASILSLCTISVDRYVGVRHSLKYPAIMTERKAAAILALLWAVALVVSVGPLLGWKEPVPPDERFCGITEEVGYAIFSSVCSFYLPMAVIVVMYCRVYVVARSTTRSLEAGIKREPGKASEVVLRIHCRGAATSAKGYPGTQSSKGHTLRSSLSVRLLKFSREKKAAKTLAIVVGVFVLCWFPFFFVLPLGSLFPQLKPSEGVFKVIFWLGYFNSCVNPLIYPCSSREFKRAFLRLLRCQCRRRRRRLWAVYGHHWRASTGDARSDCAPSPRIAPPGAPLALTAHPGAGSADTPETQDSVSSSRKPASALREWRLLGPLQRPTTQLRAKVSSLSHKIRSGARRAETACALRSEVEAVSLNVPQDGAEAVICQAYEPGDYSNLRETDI
T1 sequence (P43140 whole entry): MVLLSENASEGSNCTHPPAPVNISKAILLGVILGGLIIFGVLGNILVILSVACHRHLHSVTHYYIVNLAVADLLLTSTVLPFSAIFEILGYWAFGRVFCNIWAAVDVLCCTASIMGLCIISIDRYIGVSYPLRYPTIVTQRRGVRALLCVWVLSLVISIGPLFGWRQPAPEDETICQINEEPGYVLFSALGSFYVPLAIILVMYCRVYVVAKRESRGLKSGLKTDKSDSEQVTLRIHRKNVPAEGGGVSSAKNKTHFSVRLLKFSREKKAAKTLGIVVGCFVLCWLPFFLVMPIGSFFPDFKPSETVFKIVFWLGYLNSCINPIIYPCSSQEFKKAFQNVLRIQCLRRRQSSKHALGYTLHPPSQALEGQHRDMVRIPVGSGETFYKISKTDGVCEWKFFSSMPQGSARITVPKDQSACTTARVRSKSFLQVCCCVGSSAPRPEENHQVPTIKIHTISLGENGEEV
Briefly: Alpha-1 adrenergic receptor blocking activity against norepinephrine-induced contraction in epididymal portion of rat vas deferens. Format: tissue-based. In a few lines:
(§1)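 Epididymal halves (14 mm) of vas deferens from male albino rats (175-200 g), Krebs with propranolol 1 μM and cocaine 10 μM, 0.4 g tension. Equilibrated ≥1 h; cumulative norepinephrine curves, first discarded, second control, third after 30 min antagonist. Time-control tissues run in parallel. pA2 from Schild plots constrained to slope -1.0, each concentration tested five times.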

Test [3] deals with T2, Adrenergic receptor alpha-2 (Rattus norvegicus, UniProt P22086+P19328+P22909).
T2 sequence (P22086 whole entry): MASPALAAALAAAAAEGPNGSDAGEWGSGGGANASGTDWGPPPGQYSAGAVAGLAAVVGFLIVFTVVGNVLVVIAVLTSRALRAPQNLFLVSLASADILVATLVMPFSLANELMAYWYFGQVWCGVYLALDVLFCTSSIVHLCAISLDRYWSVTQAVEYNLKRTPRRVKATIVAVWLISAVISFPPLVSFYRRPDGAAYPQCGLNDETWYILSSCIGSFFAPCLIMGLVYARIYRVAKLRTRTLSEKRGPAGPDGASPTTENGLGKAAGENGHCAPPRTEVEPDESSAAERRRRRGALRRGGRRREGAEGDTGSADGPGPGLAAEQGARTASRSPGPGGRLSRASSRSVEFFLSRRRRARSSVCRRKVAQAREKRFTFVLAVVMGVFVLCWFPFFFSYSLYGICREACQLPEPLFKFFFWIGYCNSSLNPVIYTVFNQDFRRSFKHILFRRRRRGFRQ
T2 sequence (P19328 whole entry): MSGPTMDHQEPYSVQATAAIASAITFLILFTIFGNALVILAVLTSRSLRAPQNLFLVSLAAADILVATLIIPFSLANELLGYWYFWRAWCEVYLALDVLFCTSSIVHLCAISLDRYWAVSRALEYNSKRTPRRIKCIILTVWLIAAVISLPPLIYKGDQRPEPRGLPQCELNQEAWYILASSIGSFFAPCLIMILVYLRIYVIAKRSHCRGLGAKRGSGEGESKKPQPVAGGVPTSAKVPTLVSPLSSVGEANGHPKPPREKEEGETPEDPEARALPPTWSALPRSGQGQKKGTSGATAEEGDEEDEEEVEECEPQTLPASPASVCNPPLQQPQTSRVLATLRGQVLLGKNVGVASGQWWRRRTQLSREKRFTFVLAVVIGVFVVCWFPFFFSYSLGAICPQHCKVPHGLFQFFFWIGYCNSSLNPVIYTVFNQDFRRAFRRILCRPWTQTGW
T2 sequence (P22909 whole entry): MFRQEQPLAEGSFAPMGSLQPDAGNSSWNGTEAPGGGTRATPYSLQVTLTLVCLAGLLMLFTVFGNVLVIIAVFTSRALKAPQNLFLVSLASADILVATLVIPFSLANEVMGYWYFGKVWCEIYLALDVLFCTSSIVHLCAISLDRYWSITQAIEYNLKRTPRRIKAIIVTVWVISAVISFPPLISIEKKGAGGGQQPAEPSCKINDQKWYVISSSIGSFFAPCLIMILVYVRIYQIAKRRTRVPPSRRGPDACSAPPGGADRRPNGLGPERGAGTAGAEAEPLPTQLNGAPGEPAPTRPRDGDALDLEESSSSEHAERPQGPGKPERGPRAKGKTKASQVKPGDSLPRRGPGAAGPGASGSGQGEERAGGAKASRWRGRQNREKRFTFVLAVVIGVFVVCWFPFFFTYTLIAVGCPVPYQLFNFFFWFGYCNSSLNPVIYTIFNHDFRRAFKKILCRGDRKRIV
Briefly: Alpha-2 adrenergic receptor blocking activity against clonidine-induced depression of the twitch response in prostatic portion of rat vas deferens. Format: tissue-based. In a few lines: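 Prostatic halves (12 mm) from male albino rat vas deferens, Krebs with propranolol 1 μM and cocaine 10 μM, 0.5–0.8 g tension, field-stimulated at 0.1 Hz, 3-ms pulses, 10-35 V. After ≥1 h equilibration, cumulative clonidine curves on twitch inhibition before and after 30 min antagonist. Dose ratios taken at 50% twitch inhibition; pA2 via Schild plot, slope constrained to -1.0.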

For test [4], the target named is T1, Adrenergic receptor alpha-1. Briefly: Alpha-1-Adrenoceptor blocking activity against norepinephrine-induced contraction in epididymal portion of rat vas deferens. Format: functional, tissue-based. The essentials:
as §1

In the case of `COc1cccc(OC)c1OCCNC[C@@H]1COc2ccccc2[C@H]1O`, in test [1], the Selectivity was found to be 17. The pA2 (usually a measure of antagonist potency on a negative log scale) in test [2] is 7.33; in test [3] it was 6.09.
On the same counts, the results for `COc1cccc(OC)c1OCCNC[C@@H]1CSc2ccccc2O1` are 469, 9.05 and 6.15.
On the same counts, the results for `COc1cccc(OC)c1OCCNC[C@@H]1CSc2ccccc2C1=O` are 229, 8.89 and 6.53.
Take `COc1cccc(OC)c1OCCNCC1COc2ccccc2O1` (stereo not given): the Selectivity in test [1] was found to be 407. Besides, the values for the pA2 in test [2] and in test [3] were 9.24 and 6.63, respectively.
The matching figures for `COc1cccc(OC)c1OCCNC[C@@H]1COc2ccccc2C1=O`: 257, 8.93 and 6.52.
As for `COc1cccc(OC)c1OCCNC[C@@H]1CCc2ccccc2O1`, the Selectivity in test [1] is 141. For the same molecule, the values for the pA2 in test [4] and in test [3] were 9.2 and 7.05, respectively.
On the same counts, the results for `COc1cccc(OC)c1OCCNC[C@@H]1CS(=O)(=O)c2ccccc2O1` are 6, 6.6 and 5.8.
As for `COc1cccc(OC)c1OCCNC[C@@H]1COc2ccccc2S1`, the Selectivity in test [1] is 71. For the same molecule, the pA2 came out at 7.94 in test [2] and 6.09 in test [3].
The matching figures for `COc1cccc(OC)c1OCCNCc1cccc2ccccc12`: 8, 7.33 and 6.41.
For `COc1cccc(OC)c1OCCNC[C@@H]1C[S@@+]([O-])c2ccccc2O1` (relative stereo), the Selectivity in test [1] was found to be 30. For the same molecule, the pA2 in test [2] amounted to 7.71; in test [3] it was 6.24.
`COc1cccc(OC)c1OCCNCc1cc2ccccc2[nH]1`: the Selectivity in test [1] was found to be 4. Moreover, the results for the pA2 in test [4] and in test [3] were 6.6 and 6.04, respectively.
Regarding `COc1cccc(OC)c1OCCNC[C@@H]1COc2ccccc2C1`, the Selectivity in test [1] amounted to 49. Further, the pA2 in test [2] is reported as 7.97; in test [3], 6.28.
The matching figures for `COc1cccc(OC)c1OCCNCc1ccc2ccccc2c1`: 22, 7.75 and 6.4.
As to `COc1cccc(OC)c1OCCNC[C@@H]1C[S@+]([O-])c2ccccc2O1` (relative stereo), the Selectivity in test [1] is 20. Further, the pA2 in test [2] came out at 7.54; in test [3], 6.24.
On to `COc1cccc(OC)c1OCCNC[C@@H]1COc2ccccc2[C@@H]1O`, for which, in test [1], the Selectivity amounted to 13. Also, the values for the pA2 in test [2] and in test [3] were 7.22 and 6.1, respectively.

The values above are taken from ChEMBL document CHEMBL1124252, “Structure-activity relationships in 1,4-benzodioxan-related compounds. Investigation on the role of the dehydrodioxane ring on alpha 1-adrenoreceptor blocking activity” (J Med Chem, 1988).
